According to the M2OR odorant receptor database:

What was measured:
Conditions in all cases: stereoisomer not certain
OR8J3 E4V = tested on: OR8J3 E4V
Outline: (§1)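 Assay methods differ from source to source, frequently being transient luciferase assays in mammalian cell lines. For each receptor–molecule pair, the label responsive (active) applies when the original authors judged the measured signal statistically different from baseline, and non-responsive (inactive) applies otherwise.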

OR8K1 (Homo sapiens) = OR8K1 (Homo sapiens) (UniProt Q8NGG5)
Sequence of OR8K1 (Homo sapiens) (Q8NGG5 whole entry): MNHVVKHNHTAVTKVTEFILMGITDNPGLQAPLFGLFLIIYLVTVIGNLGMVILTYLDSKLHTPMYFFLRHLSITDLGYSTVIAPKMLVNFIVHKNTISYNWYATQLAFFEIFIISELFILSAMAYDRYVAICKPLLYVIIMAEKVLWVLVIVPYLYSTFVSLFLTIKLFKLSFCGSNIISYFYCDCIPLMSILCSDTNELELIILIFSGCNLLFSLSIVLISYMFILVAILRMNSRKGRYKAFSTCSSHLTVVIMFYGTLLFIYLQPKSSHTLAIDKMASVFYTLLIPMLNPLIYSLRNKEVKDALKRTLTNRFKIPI
Outline: as §1

OR8K3 (Homo sapiens) = OR8K3 (Homo sapiens) (UniProt Q8NH51)
Sequence of OR8K3 (Homo sapiens) (Q8NH51 whole entry): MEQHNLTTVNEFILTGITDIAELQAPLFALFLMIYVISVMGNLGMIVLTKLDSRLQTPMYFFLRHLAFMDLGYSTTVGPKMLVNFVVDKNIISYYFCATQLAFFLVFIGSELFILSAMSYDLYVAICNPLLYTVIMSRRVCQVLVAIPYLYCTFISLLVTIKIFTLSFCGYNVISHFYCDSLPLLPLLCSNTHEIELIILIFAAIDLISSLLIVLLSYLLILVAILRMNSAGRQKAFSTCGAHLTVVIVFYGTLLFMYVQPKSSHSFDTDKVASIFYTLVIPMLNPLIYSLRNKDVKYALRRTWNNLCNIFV
Outline: as §1

OR8K5 (Homo sapiens) = OR8K5 (Homo sapiens) (UniProt Q8NH50)
Sequence of OR8K5 (Homo sapiens) (Q8NH50 whole entry): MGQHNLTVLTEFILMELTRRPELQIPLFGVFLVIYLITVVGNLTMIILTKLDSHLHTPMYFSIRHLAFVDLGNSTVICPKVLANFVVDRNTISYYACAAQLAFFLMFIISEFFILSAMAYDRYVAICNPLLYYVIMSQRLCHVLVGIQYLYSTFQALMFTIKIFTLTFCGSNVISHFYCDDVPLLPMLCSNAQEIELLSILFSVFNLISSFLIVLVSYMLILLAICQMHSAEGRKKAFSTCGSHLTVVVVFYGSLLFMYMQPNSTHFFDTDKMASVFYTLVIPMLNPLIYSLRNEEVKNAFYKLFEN
Outline: as §1

OR8S1 (Homo sapiens) = OR8S1 (Homo sapiens) (UniProt Q8NH09)
Sequence of OR8S1 (Homo sapiens) (Q8NH09 whole entry): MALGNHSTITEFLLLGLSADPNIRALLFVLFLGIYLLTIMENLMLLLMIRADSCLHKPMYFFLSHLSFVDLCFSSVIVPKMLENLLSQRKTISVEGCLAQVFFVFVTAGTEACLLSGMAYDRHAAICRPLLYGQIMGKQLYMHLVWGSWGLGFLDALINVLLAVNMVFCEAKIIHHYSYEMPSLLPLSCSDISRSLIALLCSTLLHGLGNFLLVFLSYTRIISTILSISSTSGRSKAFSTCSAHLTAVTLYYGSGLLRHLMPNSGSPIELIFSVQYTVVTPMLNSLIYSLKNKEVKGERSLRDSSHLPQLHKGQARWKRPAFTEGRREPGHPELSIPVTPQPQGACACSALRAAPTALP
Outline: as §1

OR8U1 (Homo sapiens) = OR8U1 (Homo sapiens) (UniProt Q8NH10)
Sequence of OR8U1 (Homo sapiens) (Q8NH10 whole entry): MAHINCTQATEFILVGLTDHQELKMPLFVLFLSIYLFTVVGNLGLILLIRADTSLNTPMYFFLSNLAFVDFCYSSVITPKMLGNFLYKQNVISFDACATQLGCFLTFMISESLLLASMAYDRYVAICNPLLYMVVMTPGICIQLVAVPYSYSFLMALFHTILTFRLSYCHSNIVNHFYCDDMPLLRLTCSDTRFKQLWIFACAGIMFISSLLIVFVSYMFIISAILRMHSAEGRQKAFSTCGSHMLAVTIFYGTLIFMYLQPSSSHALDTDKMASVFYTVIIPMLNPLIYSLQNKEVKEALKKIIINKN
Outline: as §1

OR8U3 (Homo sapiens) = OR8U3 (Homo sapiens) (UniProt Q8NH85)
Sequence of OR8U3 (Homo sapiens) (Q8NH85 whole entry): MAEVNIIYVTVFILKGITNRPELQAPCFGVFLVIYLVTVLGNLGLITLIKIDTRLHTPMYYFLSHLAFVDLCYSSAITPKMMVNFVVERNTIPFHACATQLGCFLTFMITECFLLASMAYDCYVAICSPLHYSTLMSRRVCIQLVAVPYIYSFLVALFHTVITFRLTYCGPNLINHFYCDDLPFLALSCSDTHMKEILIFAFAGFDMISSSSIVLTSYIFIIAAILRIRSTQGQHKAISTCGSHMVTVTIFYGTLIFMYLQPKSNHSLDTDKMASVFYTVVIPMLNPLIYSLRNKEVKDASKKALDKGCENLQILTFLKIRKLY
Outline: as §1

OR8U8 [1] = tested on: OR8U8
Outline: as §1
Target sequence in this assay (as listed by the source): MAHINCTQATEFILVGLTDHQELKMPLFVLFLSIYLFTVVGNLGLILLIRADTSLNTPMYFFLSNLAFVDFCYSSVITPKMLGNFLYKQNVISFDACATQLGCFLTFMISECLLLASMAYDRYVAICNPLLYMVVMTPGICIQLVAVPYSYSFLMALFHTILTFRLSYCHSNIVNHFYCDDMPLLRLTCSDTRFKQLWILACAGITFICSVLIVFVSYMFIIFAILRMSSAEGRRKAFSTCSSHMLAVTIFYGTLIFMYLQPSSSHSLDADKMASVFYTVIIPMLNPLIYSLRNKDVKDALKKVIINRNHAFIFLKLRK

OR8U8 [2] = tested on: OR8U8; remark: listed apart in the source
Outline: as §1
Target sequence in this assay (as listed by the source): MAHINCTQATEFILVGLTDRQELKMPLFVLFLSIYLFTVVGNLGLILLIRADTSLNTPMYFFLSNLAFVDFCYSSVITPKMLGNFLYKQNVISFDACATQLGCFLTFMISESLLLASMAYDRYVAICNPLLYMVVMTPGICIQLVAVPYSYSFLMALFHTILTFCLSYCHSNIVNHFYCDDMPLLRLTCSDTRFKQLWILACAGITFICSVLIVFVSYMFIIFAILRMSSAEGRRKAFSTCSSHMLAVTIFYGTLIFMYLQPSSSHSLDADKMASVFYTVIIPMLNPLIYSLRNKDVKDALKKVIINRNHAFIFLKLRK

OR8U9 (Homo sapiens) = OR8U9 (Homo sapiens) (UniProt P0C7N5)
Sequence of OR8U9 (Homo sapiens) (P0C7N5 whole entry): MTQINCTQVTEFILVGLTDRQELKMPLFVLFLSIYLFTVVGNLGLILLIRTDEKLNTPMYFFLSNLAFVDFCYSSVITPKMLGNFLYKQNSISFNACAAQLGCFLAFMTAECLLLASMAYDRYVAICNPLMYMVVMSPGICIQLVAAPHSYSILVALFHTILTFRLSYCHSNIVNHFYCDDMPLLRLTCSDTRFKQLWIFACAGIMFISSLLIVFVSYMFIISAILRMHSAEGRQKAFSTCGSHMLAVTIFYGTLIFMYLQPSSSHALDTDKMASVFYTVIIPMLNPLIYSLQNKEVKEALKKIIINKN
Outline: as §1

OR8U9 T2A Q3H Q293R = tested on: OR8U9 T2A Q3H Q293R
Outline: as §1

OR8U9 = tested on: OR8U9
Sequence of OR8U9 (as listed by the source): as the sequence (P0C7N5 whole entry) above, with Q293R counted along it
Outline: as §1

OR9A2 (Homo sapiens) = OR9A2 (Homo sapiens) (UniProt Q8NGT5)
Sequence of OR9A2 (Homo sapiens) (Q8NGT5 whole entry): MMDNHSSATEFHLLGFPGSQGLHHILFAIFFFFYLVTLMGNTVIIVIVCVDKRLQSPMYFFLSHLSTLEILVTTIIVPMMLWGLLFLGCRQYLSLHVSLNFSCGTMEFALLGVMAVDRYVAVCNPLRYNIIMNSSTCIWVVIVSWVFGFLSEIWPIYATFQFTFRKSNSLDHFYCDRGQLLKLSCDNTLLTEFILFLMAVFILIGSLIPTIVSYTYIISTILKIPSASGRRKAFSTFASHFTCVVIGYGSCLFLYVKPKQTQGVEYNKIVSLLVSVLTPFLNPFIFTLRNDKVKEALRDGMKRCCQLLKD
Outline: as §1

OR9A2 C304Y = tested on: OR9A2 C304Y
Sequence of OR9A2 C304Y (as listed by the source, stated change not applied): as the sequence (Q8NGT5 whole entry) above, with C304Y counted along it
Outline: as §1

OR9A4 (Homo sapiens) = OR9A4 (Homo sapiens) (UniProt Q8NGU2)
Sequence of OR9A4 (Homo sapiens) (Q8NGU2 whole entry): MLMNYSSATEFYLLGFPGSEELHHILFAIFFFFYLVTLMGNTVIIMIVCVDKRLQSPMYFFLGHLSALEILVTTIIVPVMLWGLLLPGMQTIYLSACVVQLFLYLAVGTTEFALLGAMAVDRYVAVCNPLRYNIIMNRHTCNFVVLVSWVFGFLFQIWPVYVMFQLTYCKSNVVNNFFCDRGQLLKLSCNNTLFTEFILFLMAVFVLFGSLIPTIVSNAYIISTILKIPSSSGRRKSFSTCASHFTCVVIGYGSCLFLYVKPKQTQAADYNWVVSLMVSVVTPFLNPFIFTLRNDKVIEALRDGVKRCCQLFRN
Outline: as §1

OR9G1 (Homo sapiens) = OR9G1 (Homo sapiens) (UniProt Q8NH87)
Sequence of OR9G1 (Homo sapiens) (Q8NH87 whole entry): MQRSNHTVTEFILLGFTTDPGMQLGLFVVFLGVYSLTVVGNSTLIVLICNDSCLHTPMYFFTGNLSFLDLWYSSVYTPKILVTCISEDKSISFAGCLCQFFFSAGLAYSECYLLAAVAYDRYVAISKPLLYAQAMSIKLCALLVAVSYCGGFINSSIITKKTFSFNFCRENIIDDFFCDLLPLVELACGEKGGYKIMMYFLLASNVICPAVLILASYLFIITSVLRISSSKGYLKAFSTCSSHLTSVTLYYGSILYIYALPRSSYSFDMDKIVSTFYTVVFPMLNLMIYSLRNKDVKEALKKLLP
Outline: as §1

OR9G4 (Homo sapiens) = OR9G4 (Homo sapiens) (UniProt Q8NGQ1)
Sequence of OR9G4 (Homo sapiens) (Q8NGQ1 whole entry): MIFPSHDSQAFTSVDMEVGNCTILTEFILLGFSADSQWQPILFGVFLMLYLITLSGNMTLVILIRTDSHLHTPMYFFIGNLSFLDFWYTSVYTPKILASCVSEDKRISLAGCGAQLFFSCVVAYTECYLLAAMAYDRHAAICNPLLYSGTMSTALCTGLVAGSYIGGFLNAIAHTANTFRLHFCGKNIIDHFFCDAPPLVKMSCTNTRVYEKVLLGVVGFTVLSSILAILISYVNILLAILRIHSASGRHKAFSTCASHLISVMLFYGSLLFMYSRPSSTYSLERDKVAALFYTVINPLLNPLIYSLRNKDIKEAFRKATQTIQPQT
Outline: as §1

OR9G4 H6Y N206D V222A = tested on: OR9G4 H6Y N206D V222A
Outline: as §1

OR9G4 N206D V222A = tested on: OR9G4 N206D V222A
Outline: as §1

OR8U8 (Homo sapiens) = OR8U8 (Homo sapiens) (UniProt P0C7N1)
Sequence of OR8U8 (Homo sapiens) (P0C7N1 whole entry): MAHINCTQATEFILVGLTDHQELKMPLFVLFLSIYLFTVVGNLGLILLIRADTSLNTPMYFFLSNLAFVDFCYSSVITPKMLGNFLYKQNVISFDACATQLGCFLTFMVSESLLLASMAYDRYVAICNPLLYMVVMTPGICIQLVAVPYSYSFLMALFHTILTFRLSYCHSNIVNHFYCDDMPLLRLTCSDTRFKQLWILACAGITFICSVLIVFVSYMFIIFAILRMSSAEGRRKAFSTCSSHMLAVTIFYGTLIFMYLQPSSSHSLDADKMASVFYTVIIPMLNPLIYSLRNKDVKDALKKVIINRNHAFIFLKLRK
Outline: as §1

Measured: odorant receptor agonist call

Sequence of OR8J3 E4V (as listed by the source): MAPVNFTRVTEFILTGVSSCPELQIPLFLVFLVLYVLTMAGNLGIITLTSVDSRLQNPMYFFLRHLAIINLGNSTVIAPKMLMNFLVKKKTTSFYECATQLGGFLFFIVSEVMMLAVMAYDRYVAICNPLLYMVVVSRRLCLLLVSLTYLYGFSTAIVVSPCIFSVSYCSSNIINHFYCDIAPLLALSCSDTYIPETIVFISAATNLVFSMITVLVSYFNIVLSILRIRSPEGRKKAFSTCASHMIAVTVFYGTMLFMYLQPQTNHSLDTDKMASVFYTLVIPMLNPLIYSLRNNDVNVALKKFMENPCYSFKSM

C=CCOC(=O)Cc1ccccc1
not listed: OR8U8 (Homo sapiens)
inactive: all other assays above

Cc1c([N+](=O)[O-])c(C)c([N+](=O)[O-])c(C(C)(C)C)c1[N+](=O)[O-]
not listed: OR8J3 E4V | OR8U8 [1] | OR8U8 [2] | OR8U9 T2A Q3H Q293R | OR8U9 | OR9A2 C304Y | OR9G4 H6Y N206D V222A | OR9G4 N206D V222A
inactive: all other assays above
